In the library only some 12% were active in any assay of this set; here they are far more common.
ABCB1 block: blocks JC-1 efflux by human ABCB1 transporter | P08183 | inhibition, % at 6.6 µM | CCRF-Adr cells, flow cytometry | 190,000 compounds, 0.067% hits; in the data active = inhibition above about 40%;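 note: 0% = vehicle and 100% = reference inhibitor; higher value means more JC-1 retained so stronger ABCB1 efflux block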
Target sequence (P08183 whole entry, looked up): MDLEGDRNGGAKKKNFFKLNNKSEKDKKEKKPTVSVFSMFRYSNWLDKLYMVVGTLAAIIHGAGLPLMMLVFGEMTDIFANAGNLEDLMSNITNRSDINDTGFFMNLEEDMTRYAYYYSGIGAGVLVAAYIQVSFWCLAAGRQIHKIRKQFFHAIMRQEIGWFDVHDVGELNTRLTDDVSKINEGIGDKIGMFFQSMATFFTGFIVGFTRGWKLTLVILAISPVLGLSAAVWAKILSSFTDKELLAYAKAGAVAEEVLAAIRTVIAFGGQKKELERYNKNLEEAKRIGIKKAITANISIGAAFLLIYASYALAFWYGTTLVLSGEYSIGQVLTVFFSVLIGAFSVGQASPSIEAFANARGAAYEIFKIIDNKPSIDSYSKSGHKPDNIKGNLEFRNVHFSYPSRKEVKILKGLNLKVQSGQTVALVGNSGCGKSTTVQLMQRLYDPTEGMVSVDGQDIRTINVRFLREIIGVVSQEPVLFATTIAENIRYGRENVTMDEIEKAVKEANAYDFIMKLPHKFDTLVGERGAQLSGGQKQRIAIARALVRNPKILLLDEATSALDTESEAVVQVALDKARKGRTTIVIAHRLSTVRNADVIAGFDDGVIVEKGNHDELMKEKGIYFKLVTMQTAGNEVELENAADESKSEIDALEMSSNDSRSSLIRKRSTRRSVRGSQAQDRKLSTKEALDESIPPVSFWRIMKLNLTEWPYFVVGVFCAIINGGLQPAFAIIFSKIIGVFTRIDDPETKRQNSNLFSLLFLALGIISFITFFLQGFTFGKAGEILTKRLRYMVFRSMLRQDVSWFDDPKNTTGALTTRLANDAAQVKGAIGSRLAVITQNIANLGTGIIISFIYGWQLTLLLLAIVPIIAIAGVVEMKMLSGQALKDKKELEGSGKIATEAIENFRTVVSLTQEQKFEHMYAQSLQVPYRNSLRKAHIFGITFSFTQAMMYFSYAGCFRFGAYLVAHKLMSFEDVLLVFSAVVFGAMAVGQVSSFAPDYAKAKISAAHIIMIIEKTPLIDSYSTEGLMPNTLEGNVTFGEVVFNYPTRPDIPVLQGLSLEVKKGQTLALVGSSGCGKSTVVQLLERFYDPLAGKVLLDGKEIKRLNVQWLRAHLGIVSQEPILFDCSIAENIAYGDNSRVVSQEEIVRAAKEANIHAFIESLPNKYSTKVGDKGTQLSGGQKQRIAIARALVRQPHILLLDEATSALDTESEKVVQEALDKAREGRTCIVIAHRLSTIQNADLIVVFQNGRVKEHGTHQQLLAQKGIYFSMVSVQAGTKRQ
RAM inhibit: yeast RAM network inhibition. S. cerevisiae dse1pr::URA3 reporter, 5-FOA growth OD615, 2 d; analog-sensitive cbk1-as2 kinase mutant strain. inhibition, % at 50 µM. 190,000 compounds, 1.8% hits;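 active = inhibition above a set limit, 3 SD over mean compound inhibition, cut at about 8.4% in these data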;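 note: 0% = DMSO-only wells with no growth and 100% = 10 µM 1-NA-PP1 full growth; inhibition rescues growth on 5-FOA so higher OD means more RAM inhibition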
ABCG2 block: blocks JC-1 efflux by human ABCG2 transporter; AID 1325; 190,000 compounds, 0.1% hits; inhibition, % at 6.6 µM; IgMXP3 cells, flow cytometry; Q9UNQ0;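 active = inhibition above 80%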;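 note: 0% = DMSO and 100% = nicardipine control wells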
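Test system: IgMXP3 cells (ABCG2) mixed with DDAO far-red-labelled CCRF-Adr cells (ABCB1). Reagent: JC-1 transporter substrate. Compound dosing: single test compound dose, 6.6 µM final. Times: 10 min compound exposure, 25 °C. Detection: flow cytometry of retained JC-1 fluorescence. Read-out basis: efflux inhibition in percent versus controls. Controls: nicardipine and DMSO wells.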
Lmaj promast: Leishmania major promastigote growth inhibition | inhibition, % at 10 µM | AID 1063 | 200,000 compounds, 9% hits | Leishmania major promastigotes, resazurin fluorescence viability; in the data active = inhibition above about 50%;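 note: promastigotes grown with compound for 44 hours at 28 °C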
WT yeast gro inh: growth inhibition of WT yeast, mitochondrial fusion screen | mitochondrial fusion phenotypic screen, WT strain | inhibition, % at 10 µM | 190,000 compounds, 2.1% hits; in the data active = inhibition above about 58%; tested in S. cerevisiae
The depositor's hits bear a star; · = no result shown.

SMILES | ABCB1 block | RAM inhibit | ABCG2 block | Lmaj promast | WT yeast gro inh
O=C(Nc1cnn(Cc2ccc(F)cc2)c1)c1noc2c1CCCC2 | 1 | 5 | 5 | 100* | 37
COc1ccc2cc(-c3cc(C(=O)OCC(=O)NC4CCS(=O)(=O)C4)c4ccccc4n3)ccc2c1 (stereo not drawn) | -1 | 5 | -5 | 60* | 27
Clc1ncnc2scc(C3COc4ccccc4O3)c12 (stereo not drawn) | 0 | 0 | 9 | 71* | -20
COc1cccc(/C=N/NC(=O)Cn2nc(C)c([N+](=O)[O-])c2C)c1O | 1 | 0 | 6 | 82* | 9
O=C(CN1CCN(C2CCCCC2)CC1)NCCC1=CCCCC1 | 0 | 1 | 1 | 94* | 4
CCCCOC(=O)CSC1=C(C#N)C(c2ccc3c(c2)OCO3)CC(=O)N1 (stereo not drawn) | 1 | 1 | 3 | 20 | 19
CCCCCCCNC(=O)c1ccc(N2CCC3(CC2)OCCO3)c([N+](=O)[O-])c1 | · | 8 | 15 | 94* | 38
Cc1c(C(=O)Nc2ccc(Cl)cc2)c2ccccn2c1CCc1ccncc1 | 6 | -1 | 8 | 15 | 20
Clc1cccc(Cl)c1CSc1cc2c(nn1)-c1ccccc1CC2 | 1 | 7 | 49 | 7 | 35
CCOc1ccccc1C(=O)Nc1cc(OC)ccc1OC | 3 | 2 | 100* | 18 | 63*
CCOc1ccc(N=Nc2cc(C(C)C)ccc2O)cc1 | 1 | 10* | 13 | -5 | 14
Cc1cc(OCCOCCN(C)C)ccc1Cl | 3 | 1 | 16 | 89* | 12
COCCn1c(=NC(=O)c2ccc(S(=O)(=O)N3CCc4ccccc4C3)cc2)sc2cc(S(N)(=O)=O)ccc21 | -9 | 6 | -21 | 99* | -2
O=S(=O)(/N=C(/Nc1cccc2ccccc12)c1ccccc1)c1cccs1 | 1 | 2 | 7 | 43 | 25
Cc1nn(-c2ccccc2)c(N2CCCC2)c1/C=N/NC(=S)Nc1ccccc1C(F)(F)F | 1 | -1 | 7 | 99* | 30
O=S(=O)(c1cccc(C(F)(F)F)c1)N1CCN(C(=S)NC2CC2)CC1 | 1 | 2 | 3 | 55* | -4
CCOC(=O)c1cccnc1NC(=O)c1ccccc1 | 0 | 0 | 6 | -9 | -16
CCC[C@@H]1C[C@@]1(CCC)[C@@H](NP(=O)(c1ccccc1)c1ccccc1)c1ccc(C(=O)OC)cc1 | 4 | 6 | 4 | 29 | 68*
O=C1CC(N2CCN(c3ccc(F)cc3)CC2)C(=O)N1c1ccc2c(c1)OCO2 (stereo not drawn) | 0 | 3 | 2 | 4 | 2
CC1CN(C(=O)N2CCCCC2)CCN1C(=O)N1CCCCC1 (stereo not drawn) | 0 | 2 | 1 | -6 | -24
COc1ccc(CN2CCN(S(=O)(=O)c3ccc(C)cc3)CC2)cc1Br | 0 | 1 | 3 | 68* | 36
CCOc1ccc(-c2nn(-c3ccccc3)cc2/C=C2\SC(=S)N(C3CCS(=O)(=O)C3)C2=O)cc1 (stereo not drawn) | 0 | 9.3* | 0 | 15 | 14
O=c1c(Cl)c(N2CCN(c3ccccc3)CC2)cnn1C12CC3CC(CC(C3)C1)C2 | 1 | 2 | 7 | 4 | 5
O=C(COC(=O)CCc1ccc(S(=O)(=O)N2CCOCC2)cc1)NC(=O)NC1CCCCC1 | 1 | 1 | 2 | -1 | -2
CC(CN1CCCCC1)OC(=O)C(C)(c1ccccc1)c1ccccc1 (stereo not drawn) | 0 | 1 | 0 | 100* | 6
SMILES | ABCB1 block | RAM inhibit | ABCG2 block | Lmaj promast | WT yeast gro inh
Cc1c(/C=N/NC(=O)c2ccc(O)cc2)c2ccccn2c1C(=O)c1ccc(F)cc1 | -2 | 4 | -24 | 92* | -10
O=C(Cn1c(=O)oc2cc(S(=O)(=O)N3CCCCC3)ccc21)N1CCc2ccccc2C1 | 1 | 5 | 2 | -3 | 8
Cc1ccc(S(=O)(=O)N2CCOCC2)cc1C(=O)Nc1ccc2c(c1)CCC2 | 1 | 2 | 5 | 52* | 13
CC(C)C(=O)Nc1ccccc1C(=O)N/N=C/c1ccc([N+](=O)[O-])cc1 | 0 | 4 | 2 | 52* | -7
Cc1ccc(C(=S)N2CCN(Cc3ccccc3)CC2)cc1 | 1 | 0 | 7 | 8 | 22
Cc1ccc(S(=O)(=O)Nc2ccc3c(c2)nc2n3CCN(Cc3ccccc3)C2)cc1 | 1 | 1 | 9 | 99* | 2
COc1ccc(S(=O)(=O)N2CCC(N3CCCCC3)CC2)cc1 | 0 | 4 | 0 | 92* | 4
CCOC(=O)Cc1cc(=O)n2[nH]cc(-c3cccc(Br)c3)c2n1 | -2 | 3 | -3 | -2 | -6
CCOc1cccc(C(=O)N2CCCCC2c2cccnc2)c1 (stereo not drawn) | 1 | 1 | 2 | 27 | 4
O=C(c1ccccc1NS(=O)(=O)c1cccc(C(F)(F)F)c1)N1CCc2ccccc21 | 0 | 5 | 1 | 66* | 20
CC1=C(C(=O)OCc2ccccc2)C(c2cccnc2)c2c(n(C)c(=O)n(C)c2=O)N1 (stereo not drawn) | 0 | -1 | 10 | 75* | 2
COc1ccc(OC)c(NC(=O)COC(=O)c2c3c(nc4ccccc24)CCCC3)c1 | 4 | 0 | 14 | 9 | 11
CC(=O)Oc1ccc2ccccc2c1C(NC(=O)C(C)C)c1cccc([N+](=O)[O-])c1 (stereo not drawn) | -3 | 0 | -5 | 99* | 23
CCN(CC)C(=O)CSc1nc2cc3c(cc2c(=O)n1Cc1ccc(OC)cc1)OCO3 | 17 | 1 | 10 | 9 | -7
CCN(CC)S(=O)(=O)c1ccc(-n2cnnn2)c(C)c1 | 0 | -1 | 1 | -6 | 14
CCOC(=O)c1c(-c2ccccc2)oc2ccc(O)c(CN3CCN(C)CC3)c12 | 1 | 1 | 8 | 89* | 40
Cc1cc(N=Cc2c(O)n(-c3ccc4c(c3)OCO4)c(=O)c3ccccc23)ccn1 | 7 | 3 | 7 | 14 | 12
Cc1c(Br)c([N+](=O)[O-])nn1C(C)C(=O)Nc1ccc2c(c1)OCO2 (stereo not drawn) | 1 | 2 | 3 | 27 | -11
Cc1cccc2cc(C(c3nnnn3CC3CCCO3)N3CCc4ccccc4C3)c(=O)[nH]c12 (stereo not drawn) | 1 | 1 | 0 | 27 | 8
CCN(CC)CCN(C(=O)c1c(F)cccc1F)c1nc2cc(C)cc(C)c2s1 | 10 | 0 | 14 | 21 | 59*
Cc1ccc(-n2c(O)c(C=Nc3cc(C)on3)c3ccccc3c2=O)c(C)c1 | 2 | 4 | 1 | 12 | 15
O=C(CCNC(=O)c1ccco1)Nc1ccc(SC(F)F)cc1 | 0 | 0 | 0 | -5 | -10
O=C(Nc1ccccc1C(=O)O)/C(=C/c1ccc([N+](=O)[O-])cc1)NC(=O)c1ccc(Br)o1 | -1 | 5 | -3 | -9 | 1
O=C(/C=C/c1ccccc1)c1ccc2c(c1)OCCCCO2 | 0 | 1 | 10 | 44 | 15
COc1ccc(CN(C)CC(=O)Nc2ccc(Cl)cc2C(F)(F)F)c(OC)c1 | 1 | 1 | 20 | 6 | 34
O=C(CSc1nc2ccccc2c(=O)n1CCCN1CCOCC1)Nc1ccc2c(c1)OCO2 | 2 | 0 | 1 | 20 | -19
COC(=O)Cn1c(=NC(=O)c2nc3ccccc3s2)sc2cc(S(N)(=O)=O)ccc21 | 0 | 8.6* | -2 | -4 | 0
COc1cccc(C2C=C(c3ccc(Br)s3)Nc3ncnn32)c1OC (stereo not drawn) | 1 | 1 | 5 | -4 | 21
CCC(C)(C)n1nnnc1C(c1cc2ccc(OC)cc2[nH]c1=O)N1CCN(C2CCCCC2)CC1 (stereo not drawn) | 1 | 1 | 5 | -16 | 11
